Results published in PMC11651071 (International Journal of Nanomedicine, 2024).

Columns and labels:
[1] = system: Hela cells xenograft tumor; test: In vivo anti-tumor effect, subcutaneous xenograft model using Hela cells; design: species or system nude mice; conditions: for Body weight of nude mice during treatment: CU, CA7, CA7-LP 50 mg/kg, DDP-INJ 3.5 mg/kg, i.p. every 2 days for 14 days; for Tumor cell infiltration in kidneys and livers (H&E): after treatment
In short: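 Female BALB/c immunodeficient mice (4 w, 15–16 g) received 3.5×10^7 HeLa cells in 100 µL PBS s.c. near the right scapula. At ~100 mm³, mice were randomised into five groups (n = 5): saline, test articles at 50 mg/kg, or cisplatin injection at 3.5 mg/kg. Dosing was i.p. every 2 days for 14 days. Tumour volume (V = 1/2·ab²) and body weight were tracked; tumours were then weighed and organs formalin-fixed for H&E, with tumour Ki67 immunohistochemistry.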

Hela cells [2] = test: Cell apoptosis detection; type: cell-based; conditions: 24 h
Hela cells [3] = test: Cell cycle assay; type: cell-based; conditions: 24 h
In short: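 HeLa cells (DMEM, 10% FBS) were seeded at 5.5×10^5 cells/well in 6-well plates and treated in DMEM for 24 h. Collected cells were fixed by dropwise 70% ethanol and held at −20°C for 24 h. They were washed twice in chilled PBS, stained with PI buffer for 30 min at room temperature in the dark, and analysed by flow cytometry. Mean ± SD, ≥3 independent experiments.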

Hela cells [4] = test: Cell viability assay; type: cell-based; conditions: 24 h
In short: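 MTT assay: HeLa cells at 4.5×10^3 cells/well were allowed to adhere for 24 h, then exposed to gradient concentrations for 24, 48 or 72 h, with 0.1% DMSO as negative control. MTT was added for 3.5 h at 37°C, and formazan was dissolved in DMSO and read at 490 nm. Inhibition rate = [1 − (ODsample − ODblank)/(ODcontrol − ODblank)] × 100%. Mean ± SD, ≥3 independent experiments.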

Hela cells [5] = test: Wound healing assay; type: cell-based; conditions: 24 h, serum-free DMEM
In short: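 Scratch assay: a confluent HeLa monolayer (9×10^5 cells/well, 6-well plates) was scraped with a 200 µL pipette tip and washed twice with PBS. Treatments were added in serum-free DMEM and plates kept at 37°C, 5% CO2. Wound closure was imaged by microscope at 0 and 24 h.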

[6] = 50 mg/kg intraperitoneally every 2 days for 14 days

Compound | Body weight of nude mice during treatment [1] | Mortality of nude mice ([1]; DDP-INJ 3.5 mg/kg i.p., as the number of administrations increased) | Tumor cell infiltration in kidneys and livers (H&E) [1] | Total apoptosis rate (Hela cells [2]; 2.5 μM) | Total apoptosis rate (Hela cells [2]; 5 μM) | Total apoptosis rate (Hela cells [2]; 10 μM) | Change of cell cycle distribution (Hela cells [3]) | Maximum inhibition rate (Hela cells [4]) | Tumor inhibition rate [1, 6] | Tumor weight [1, 6] | Migration rate (Hela cells [5]) | Proportion of the G2/M phase (Hela cells [3]; 2.5 μM) | Proportion of the G2/M phase (Hela cells [3]; 5 μM) | Proportion of the G2/M phase (Hela cells [3]; 10 μM)
N.N.[Cl][Pt][Cl] [DDP-INJ, Cisplatin] | notable decrease in body weight | some mice dying | absent | 11.57 ± 1.16% | 23.73 ± 2.30% | 32.17 ± 3.68% | increase in the S phase and a decrease in G2/M phase | – | – | – | – | – | – | –
COc1cc(/C=C/C(=O)CC(=O)/C=C/c2ccc(O)c(OC)c2)ccc1O [CU, Curcumin] | remained stable | – | present in small amounts | 7.29 ± 1.64% | 11.64 ± 3.19% | 17.60 ± 3.39% | – | 5.77 ± 2.40% | 28.58 ± 8.04% | 0.49 ± 0.06 g | 42.12 ± 3.06% | 17.84 ± 1.07% | 20.46 ± 2.44% | 22.78 ± 3.60%
